TNAP act hi DEA: increases human TNAP activity under high phosphate acceptor concentration; P05186; purified TNAP, CDP-star luminescence, 1 M DEA, 30 min; hits give high values; 0 = EDTA background, 1 = DMSO-only activity; activation factor at 20 µM; 200,000 tested, under 10 active;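 active = activation factor at least 2 at 20 µM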
Target sequence (P05186 whole entry, looked up): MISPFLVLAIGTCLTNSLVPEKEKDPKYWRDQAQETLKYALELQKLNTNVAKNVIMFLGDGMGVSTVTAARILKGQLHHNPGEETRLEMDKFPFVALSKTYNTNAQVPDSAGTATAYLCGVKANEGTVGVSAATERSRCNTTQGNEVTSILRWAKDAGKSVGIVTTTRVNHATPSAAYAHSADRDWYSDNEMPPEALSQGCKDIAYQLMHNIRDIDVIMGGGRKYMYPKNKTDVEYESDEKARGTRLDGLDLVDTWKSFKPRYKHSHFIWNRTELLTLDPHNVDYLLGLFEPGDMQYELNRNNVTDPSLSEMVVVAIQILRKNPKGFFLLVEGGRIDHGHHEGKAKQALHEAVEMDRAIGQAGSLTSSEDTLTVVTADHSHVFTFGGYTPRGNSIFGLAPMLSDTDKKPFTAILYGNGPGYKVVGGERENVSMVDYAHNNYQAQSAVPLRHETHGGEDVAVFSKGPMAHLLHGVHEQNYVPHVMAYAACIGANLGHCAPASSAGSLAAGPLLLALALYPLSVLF
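Dosing: 20 µM single point. System: human TNAP. Amount: TNAP 1/800 final. Incubation: 30 min, room temperature. Read-out: TNAP activation factor scaled between EDTA and DMSO control wells. Signal: luminescence from CDP-star hydrolysis. Medium: 1 M DEA, pH 9.8, Mg2+, Zn2+. Control set: EDTA negative control, DMSO positive control.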
PMI act: increases human mannose-6-phosphate isomerase activity. 0.005% of 190,000 active. activation factor at 20 µM. AID 1214. P34949. purified human PMI, coupled resazurin fluorescence, 20 min; hits give high values; 1 = vehicle control, 0 substrate-free wells;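 active = activation factor of 2 or more at 20 µM, relative to plate controls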
PMI act hi M6P: activators of human phosphomannose isomerase at near-saturating mannose 6-phosphate; coupled PMI enzyme assay, resazurin fluorescence, 20 min; hits give high values; 1 = untreated enzyme, 0 = substrate-free blank; activation factor at 20 µM; 0.34% of 190,000 active; AID 1216;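 active = activation factor of 2 or more at 20 µM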
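Test system – human PMI in coupled enzyme assay · Timing – 20 min incubation at room temperature · Detection – Diaphorase-driven resazurin-to-resorufin fluorescence, excitation 544, emission 590 nm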
TNAP inh hi DEA: inhibitors of human TNAP at high phosphate acceptor concentration; 0.03% of 200,000 active; purified TNAP, CDP-star luminescence, 1 M DEA; inhibition, % at 20 µM; P05186;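 active = over 50% inhibition of tissue-nonspecific alkaline phosphatase at 20 µM in the single-dose screen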;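 note: plate controls were DMSO wells for no effect and EDTA-quenched wells as full inhibition for full effect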
TNAP inh noacc: TNAP (human) inhibition, acceptor-free conditions; 0.26% of 200,000 active; AID 1012; purified TNAP, CDP-star luminescence, 30 min; P05186; inhibition, % at 20 µM;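 active = tissue-nonspecific alkaline phosphatase inhibition above about 50% at 20 µM in the single-dose screen, limit read from the data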;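 note: 0% = DMSO negative control and 100% = EDTA positive control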
* hit, by the source's call. In the library only some 0.64% were active in any assay of this set; here they are far more common.

What do the screens show for `CC(=O)Nc1nc(-c2ccc(Cl)cc2)ns1`?
TNAP act hi DEA: 1; PMI act: 1.1; PMI act hi M6P: 1.1; TNAP inh hi DEA: -4.5; TNAP inh noacc: -5.5

What do the screens show for `O=C(Nc1nc2c(s1)CN(Cc1ccccc1)CC2)C1CCC1`?
TNAP act hi DEA: 1; PMI act: 0.8; PMI act hi M6P: 0.7; TNAP inh hi DEA: -4.6; TNAP inh noacc: -4.4

How did CC(=O)n1nc(-c2ccccc2)nc1NCc1ccc(N(C)C)cc1 do in these assays?
TNAP act hi DEA: 1; PMI act: 1; PMI act hi M6P: 0.9; TNAP inh hi DEA: -4.4; TNAP inh noacc: 50.1*

Results for O=C(c1n[nH]c2ccccc12)N1CCOCC1 ?
TNAP act hi DEA: 1; PMI act: 1.1; PMI act hi M6P: 1.1; TNAP inh hi DEA: 0.9; TNAP inh noacc: 21.6

Results for Cn1ccc(=S)c2ccccc21 ?
TNAP act hi DEA: 1; PMI act: 1.6; PMI act hi M6P: 2.2*; TNAP inh hi DEA: -1.4; TNAP inh noacc: -6.7

How did COc1ccccc1C(=O)C1Nc2ccccc2-c2nnc(SC)nc2O1 (configuration not stated) do in these assays?
TNAP act hi DEA: 1; PMI act: 1.7; PMI act hi M6P: 2.5*; TNAP inh hi DEA: 3.5; TNAP inh noacc: -3.9

Results for O=S1(=O)N=C(Nc2nncs2)c2ccccc21 ?
TNAP act hi DEA: 0.9; PMI act: 0.8; PMI act hi M6P: 1; TNAP inh hi DEA: 9.2; TNAP inh noacc: 60.8*

What do the screens show for `Cc1ccccc1OCc1nnc2c3cnn(C)c3ncn12`?
TNAP act hi DEA: 1.1; PMI act: 1.1; PMI act hi M6P: 1.1; TNAP inh hi DEA: -5.9; TNAP inh noacc: 55.4*

Results for CC(C)(C)c1nc(S(=O)(=O)c2ccc(Cl)cc2)c(N2CCOCC2)o1 ?
TNAP act hi DEA: 1; PMI act: 1.6; PMI act hi M6P: 2.1*; TNAP inh hi DEA: -0.5; TNAP inh noacc: 0.4

Results for CC1c2c([nH]c3ccccc23)CCC1C(=O)O (configuration not stated) ?
TNAP act hi DEA: 1; PMI act: 1.1; PMI act hi M6P: 1; TNAP inh hi DEA: 0.0; TNAP inh noacc: -14.4

How did CCCCN(C(=O)c1cccc2c(=O)c(C)c(-c3ccccc3)oc12)c1ccccc1 do in these assays?
TNAP act hi DEA: 1; PMI act: 0.9; PMI act hi M6P: 1; TNAP inh hi DEA: -0.2; TNAP inh noacc: -9.2

What do the screens show for `NC(=S)N/N=C/c1coc2c(ccc3ccccc32)c1=O`?
TNAP act hi DEA: 0.9; PMI act: 1; PMI act hi M6P: 0.9; TNAP inh hi DEA: 5.6; TNAP inh noacc: -25.4

Results for O=C(N/N=C/c1ccc(O)cc1)/C(=C/c1ccccc1)CCO ?
TNAP act hi DEA: 1; PMI act: 0.9; PMI act hi M6P: 0.9; TNAP inh hi DEA: 3.4; TNAP inh noacc: 8.1

How did CN(CC(=O)Nc1ccc(F)c(F)c1F)C(=O)/C=C/c1ccc(Cl)cc1 do in these assays?
TNAP act hi DEA: 1; PMI act: 1; PMI act hi M6P: 1.1; TNAP inh hi DEA: -0.8; TNAP inh noacc: -13.7

What do the screens show for `COc1ccc(C=C2C(=O)c3ccccc3C2=O)cc1O`?
TNAP act hi DEA: 0.5; PMI act: 0.8; PMI act hi M6P: 0.4; TNAP inh hi DEA: 53.2*; TNAP inh noacc: -12.4

How did Cc1ccc(NC(=S)NCC(C)C)cc1 do in these assays?
TNAP act hi DEA: 1; PMI act: 1; PMI act hi M6P: 1; TNAP inh hi DEA: 3.5; TNAP inh noacc: -9.1

Results for O=C(COC(=O)CCc1c[nH]c2ccccc12)NC(c1ccccc1)c1ccccc1 ?
TNAP act hi DEA: 1; PMI act: 0.9; PMI act hi M6P: 1; TNAP inh hi DEA: -2.0; TNAP inh noacc: -65.1

How did COc1ccc(OC)c(/C=N/NC(=O)CCc2ccc(O)c(O)c2)c1 do in these assays?
TNAP act hi DEA: 0.9; PMI act: 0.6; PMI act hi M6P: 0.7; TNAP inh hi DEA: 13.8; TNAP inh noacc: 61.6*

What do the screens show for `Cc1ccc2cc3c(N)c(C(=O)N4CCOCC4)sc3nc2c1`?
TNAP act hi DEA: 1.1; PMI act: 1.2; PMI act hi M6P: 1.2; TNAP inh hi DEA: -6.7; TNAP inh noacc: -13.5

What do the screens show for `S=c1[nH]nc(-c2ccco2)n1/N=C/c1ccc(Cl)c(Cl)c1`?
TNAP act hi DEA: 1; PMI act: 0.9; PMI act hi M6P: 0.9; TNAP inh hi DEA: 4.9; TNAP inh noacc: 58.0*

How did Cc1ccc(-c2nnc(Nc3ccc4c(c3)OCO4)c3ccccc23)cc1S(N)(=O)=O do in these assays?
TNAP act hi DEA: 0.8; PMI act: 0.8; PMI act hi M6P: 0.8; TNAP inh hi DEA: 16.7; TNAP inh noacc: 79.3*

How did CCN1C/C(=C/c2ccc(OC)c(O)c2)C(=O)/C(=C/c2ccc(OC)c(O)c2)C1 do in these assays?
TNAP act hi DEA: 0.6; PMI act: 1; PMI act hi M6P: 0.6; TNAP inh hi DEA: 38.9; TNAP inh noacc: 55.9*

Results for O=C(CSc1n[nH]c(-c2ccccc2Br)n1)NCCN1C(=O)CSC1=O ?
TNAP act hi DEA: 1; PMI act: 0.9; PMI act hi M6P: 1.1; TNAP inh hi DEA: 3.6; TNAP inh noacc: 84.0*

Results for CC1=NN(c2ccc(Cl)cc2)C(=O)C1 ?
TNAP act hi DEA: 1.1; PMI act: 1.3; PMI act hi M6P: 1.1; TNAP inh hi DEA: -8.2; TNAP inh noacc: -16.1

What do the screens show for `O=C(c1ccccc1)c1c[nH]c(C(=O)NNc2ccccc2)c1`?
TNAP act hi DEA: 1; PMI act: 1.7; PMI act hi M6P: 2.3*; TNAP inh hi DEA: -4.0; TNAP inh noacc: -11.0

What do the screens show for `CCCN(CCC)CCCNC(=O)C1c2cc(OC)c(OC)cc2C(=O)N(C)C1c1cccnc1` (configuration not stated)?
TNAP act hi DEA: 1; PMI act: 1; PMI act hi M6P: 1; TNAP inh hi DEA: -2.6; TNAP inh noacc: -7.1

What do the screens show for `O=c1c2c3c(sc2n2cnnc2n1Cc1ccccc1)CN(Cc1ccccc1)CC3`?
TNAP act hi DEA: 1; PMI act: 1.5; PMI act hi M6P: 2*; TNAP inh hi DEA: 2.9; TNAP inh noacc: -3.8

How did CC(=O)c1ccccc1OC(=O)CCN1C(=O)c2ccccc2C1=O do in these assays?
TNAP act hi DEA: 1; PMI act: 1.1; PMI act hi M6P: 1; TNAP inh hi DEA: 4.5; TNAP inh noacc: 13.2

What do the screens show for `N=C(N)SCc1cn2ccccc2n1`?
TNAP act hi DEA: 1; PMI act: 1.1; PMI act hi M6P: 1.1; TNAP inh hi DEA: -0.1; TNAP inh noacc: 58.9*
